Measured values of several laboratories.
Protocols differ between the studies behind these lines.
Target: SRSF protein kinase 2 (SRPK2, Homo sapiens, UniProt P78362)

Cc1cnc(NC2CCOCC2)nc1-n1cnc(C(=O)NC(CN)c2cc(F)cc(Cl)c2)c1 (stereo not shown)
remaining activity (enzyme activity, inhibitor, radiometric; 1 µM): 101%

COc1cc2ncnc(Nc3ccc(Oc4ccccc4)c(C)c3C)c2cc1OC
inhibition (enzyme activity, inhibitor; 1 µM): -3%

N#CC1(c2ccccn2)CCN(Cc2cc(C(=O)N3CCCC3)c(=O)n3ccccc23)CC1
remaining binding (cell-free assay, competition with immobilised ligand; 1 µM): 84%

C#Cc1cccc(Nc2ncnc3cc(OCCOC)c(OCCOC)cc23)c1
remaining signal (cell-free assay; 0.5 µM): 101%

Cn1c2c(c3ccc(Cl)c(Cl)c31)C(C#N)C(C)(C)NC2=O (stereo not shown)
ΔTm (thermal stability, DSF; 10 µM): 0.6 °C

CCN(CC)CCNC(=O)c1c(C)[nH]c(/C=C2\C(=O)Nc3ccc(F)cc32)c1C
inhibition (enzyme activity, inhibitor; 0.3 µM): 6%

N#CC1c2c([nH]c3c(Cl)c(Cl)ccc23)C(=O)NC12CCCCC2 (racemic)
ΔTm (thermal stability, DSF; 10 µM): 0.7 °C

Cc1ccc(NC(=O)c2ccc(C)c(C(F)(F)F)c2)cc1C#Cc1nn(C2CCC(O)CC2)c2ncnc(N)c12 (stereo not shown)
remaining signal (cell-free assay; 10 µM): 107%

CN(C)CC#Cc1ccc(OCCCc2sc(N3CCc4cccc(C(=O)Nc5nc6ccccc6s5)c4C3)nc2C(=O)O)c(F)c1
remaining binding (cell-free assay, competition with immobilised ligand; 1 µM): 100%

CC(C)(C)c1nc2c(s1)c1nc(N)ncc1c1ccc(NS(=O)(=O)c3c(F)cccc3F)c(F)c12
remaining activity (enzyme activity, inhibitor, radiometric; 1 µM): 108%

CCCS(=O)(=O)Nc1ccc(F)c(C(=O)c2c[nH]c3ncc(-c4ccc(Cl)cc4)cc23)c1F
inhibition (enzyme activity, inhibitor; 1 µM): < 10%

Cc1ccc(C(=O)Nc2ccc(CN3CCN(C)CC3)c(C(F)(F)F)c2)cc1C#Cc1cnc2cccnn12
remaining activity (enzyme activity, inhibitor; 23.5 nM): 94%

O=C1NC(=O)c2cc(Nc3ccc(F)cc3)c(Nc3ccc(F)cc3)cc21
remaining signal (cell-free assay; 0.5 µM): 92.3%

Cn1c2c(Cl)c(Cl)ccc2c2cc(N)[nH]c(=O)c21
ΔTm (thermal stability, DSF; 10 µM): 0.1 °C

CN([C@@H]1CCc2c(CC(=O)O)c3ccccc3n2C1)S(=O)(=O)c1ccc(F)cc1
remaining binding (cell-free assay, competition with immobilised ligand; 1 µM): 100%

O=C(Nc1cnn(-c2csc(C(=O)NC3COC3)c2)c1)Nc1c(F)cccc1Cl
remaining activity (enzyme activity, inhibitor; 5 µM): 94%

Cc1ccc(Nc2nccc(N(C)c3ccc4c(C)n(C)nc4c3)n2)cc1S(N)(=O)=O
inhibition (enzyme activity, inhibitor; 0.3 µM): -9%

O=C(NS(=O)(=O)c1ccc(NCC2CCOCC2)c([N+](=O)[O-])c1)c1ccc(N2CCN(Cc3ccc(C(F)(F)F)cc3-c3ccc(Cl)cc3)CC2)cc1Oc1cnc2[nH]ccc2c1
remaining binding (cell-free assay, competition with immobilised ligand; 1 µM): 100%

CCN1CCC2(CC1)NC(=O)c1c(c3ccc(Cl)c(Cl)c3n1C)C2C#N (racemic)
ΔTm (thermal stability, DSF; 10 µM): 0.5 °C

COc1cc(Cl)c(C(=O)N[C@@H](CN[C@H]2CC[C@@H](N)CC2)Cc2ccc(C#N)cc2)cc1-c1ccc(CN[C@H](C)c2ccc(C)cc2)o1
remaining activity (enzyme activity, inhibitor; 1 µM): 98%

CNC(=O)c1cc(Oc2ccc(NC(=O)Nc3ccc(Cl)c(C(F)(F)F)c3)cc2)ccn1
inhibition (enzyme activity, inhibitor; 0.3 µM): 2%

Cn1c2c(c3ccc(Cl)c(Cl)c31)C(C#N)C1(CCNCC1)NC2=O (racemic)
ΔTm (thermal stability, DSF; 10 µM): 2.4 °C

Cc1cc(-n2nc(Cc3cc(F)cc(C(F)(F)F)c3)nc2C)ccc1C(N)=O
remaining binding (cell-free assay, competition with immobilised ligand; 1 µM): 100%

CCCOc1ccc(OC)c(F)c1C(=O)c1ccc(C(=O)N[C@@H]2CNC[C@H]2NC(=O)c2ccc3[nH]ncc3c2)cc1
remaining activity (enzyme activity, inhibitor; 10 µM): 93%

C[C@@H](c1cccc(C#N)c1)n1cc(Cl)cc(C(N)=O)c1=N
remaining binding (cell-free assay, competition with immobilised ligand; 1 µM): 100%

Cn1c2c(c3ccc(Cl)c(Cl)c31)C(C#N)C1(CCCC1)NC2=O (stereo not shown)
ΔTm (thermal stability, DSF; 10 µM): 0 °C

CC/C(=N\NC(=O)NCc1cccc(O)c1)c1ccc(O)c(C)c1O
inhibition (enzyme activity, inhibitor; 0.1 µM): -2.2%

C[C@@H]1CN(c2cc(-c3n[nH]c4ccc(OC5(C)CC5)cc34)ncn2)C[C@H](C)O1
remaining binding (cell-free assay, competition with immobilised ligand; 0.1 µM): 79%

Cc1sc(C(=O)NC2COC2)cc1-n1cc(NC(=O)Nc2c(F)cccc2Cl)cn1
remaining activity (enzyme activity, inhibitor; 10 µM): 114%

O=C(O)c1cc(-c2ccc(C3CCNCC3)cc2)c2ccc(-c3ccc(C(F)(F)F)cc3)cc2c1
remaining binding (cell-free assay, competition with immobilised ligand; 1 µM): 100%

COc1cc(-c2cc(-c3ccc(N4CCNCC4)cc3)cnc2C)cc(OC)c1OC
inhibition (enzyme activity, inhibitor; 1 µM): 2%
